# Rev-RRE block = HIV Rev-RRE protein-RNA interaction inhibition. AID 704. inhibition, % at 8 µM. actives 0.79% (n = 97,000). Rev peptide-RRE RNA binding, FRET;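 active = inhibition above the screen-wide mean plus 3 SD, cut at about 35% in these data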
# Target sequence (P05866 whole entry, looked up): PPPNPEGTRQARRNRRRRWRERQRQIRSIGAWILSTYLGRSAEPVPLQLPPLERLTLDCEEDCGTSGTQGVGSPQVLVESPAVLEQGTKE
#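 Test system: Cy5-tagged RRE RNA duplex with fluorescein-tagged Rev peptide; Probe or stimulus: labelled Rev peptide; Schedule: 5 min preincubation and 15 min binding, 25 °C; Signal: FRET fluorescence readout; Evaluation: % inhibition from 671/540 nm acceptor-to-donor ratio, scaled between controls; Control set: DMSO and neomycin B.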
# CYP2C19 act = cytochrome P450 2C19 (human) activation; P33261; 96,000 tested, under 10 active; AID 1025; activation factor at 5 µM; recombinant CYP2C19, luciferin-H EGE luminescence; stronger effect = higher value; 0 = fully inhibited enzyme, 1 = untreated enzyme;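 active = activation factor of at least 2 at 5 µM in the primary screen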
# Target sequence (P33261 whole entry, looked up): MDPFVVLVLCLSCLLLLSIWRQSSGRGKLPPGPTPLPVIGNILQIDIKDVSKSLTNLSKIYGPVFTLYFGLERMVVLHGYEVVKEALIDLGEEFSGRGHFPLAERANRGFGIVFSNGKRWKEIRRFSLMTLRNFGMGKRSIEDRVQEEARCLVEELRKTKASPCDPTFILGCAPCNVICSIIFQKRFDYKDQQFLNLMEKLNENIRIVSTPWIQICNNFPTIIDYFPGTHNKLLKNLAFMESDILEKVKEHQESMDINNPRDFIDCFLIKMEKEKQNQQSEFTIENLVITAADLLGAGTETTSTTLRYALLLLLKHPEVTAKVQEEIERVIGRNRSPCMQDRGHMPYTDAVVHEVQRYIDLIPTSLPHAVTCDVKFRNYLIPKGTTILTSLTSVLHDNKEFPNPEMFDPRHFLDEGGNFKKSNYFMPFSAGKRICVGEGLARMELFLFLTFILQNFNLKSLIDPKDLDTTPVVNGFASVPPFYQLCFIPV
# CYP2C9 inhib = blocks human cytochrome P450 2C9 | P11712 | CYP2C9 Supersomes, luciferin-H conversion, luminescence | inhibition, % at 5 µM | actives 20% (n = 96,000) | AID 777;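 active = blocking of liver enzyme CYP2C9 beyond about 50% at 5 µM, limit read from the data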
# CYP2C9 activ = activators of human CYP2C9 | recombinant CYP2C9, luciferin-H conversion, luminescence; stronger effect = higher value; factor 1 = untreated enzyme, 0 = blocked | actives 1.4% (n = 96,000) | activation factor at 5 µM | P11712;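 active = activation factor of 2 or more for CYP2C9 at a 5 µM dose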
# CYP2C19 inhib = inhibitors of human CYP2C19; actives 21% (n = 96,000); P33261; inhibition, % at 5 µM; CYP2C19 Supersomes, luciferin-H EGE luminescence, 30 min;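 active = CYP2C19 inhibition above a set limit at 5 µM in the primary screen, cut at about 50% in these data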
# Cav32 inh = inhibitors of human Cav3.2 T-type calcium channel; O95180; B-score at 10 µM; actives 4% (n = 100,000); Cav3.2-expressing cells, Fluo-4 calcium fluorescence FDSS; stronger effect = lower value; AID 449739;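 active = single-dose well whose peak fluorescence ratio is a statistical outlier from its plate by either plate-standardised score or position-corrected B-score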
# Numbers stand for hits; 0 = inactive; - = no result shown; [ ] = remark or other dose. Most compounds without a hit are left out; they make up all but 27% or so of the library.
SMILES,Rev-RRE block,CYP2C19 act,CYP2C9 inhib,CYP2C9 activ,CYP2C19 inhib,Cav32 inh
COc1cc(C)c(Br)cc1S(=O)(=O)N1CCCC1,0,0,0,2.8,96,0
O=C(NCCc1ccccc1)C1CCN(S(=O)(=O)c2cccc3nonc23)CC1,0,0,0,2.3,0,0
Cc1cccc(NC(=O)Cc2ccc(F)cc2)c1,0,0,58,0,96,0
O=C(Nc1nc(-c2ccccc2)cs1)c1cccc(S(=O)(=O)N2CCN(Cc3ccccc3)CC2)c1,0,0,90.3,0,53.4,-
Nc1nc(Cn2nnc(-c3ccccc3Cl)n2)nc(N2CCOCC2)n1,-,0,0,0,55,0
COC(=O)c1cn(CC(=O)N2CCCCCC2)c2ccccc12,0,0,0,0,92,0
O=C(Nc1ccccc1)C(O)C(O)C(=O)Nc1ccccc1 (stereo unspecified),-,-,-,-,-,0
CCOc1cc(C)c(C(C)C)cc1S(=O)(=O)N1CCN(C)CC1,0,0,0,0,0,0
CC(C)C[C@H](NC(=O)c1nc[nH]c1C(=O)N(C)Cc1ccccc1)C(=O)OC(C)(C)C,-,-,-,-,-,0
O=C(CN1C(=O)C2CC=CCC2C1=O)Nc1nnc(SCc2c(Cl)cccc2Cl)s1 (stereo unspecified),0,0,0,0,0,0
COc1ccc(OC)c(NC(=O)Nc2ccccc2C)c1,0,0,0,0,67,0
Cc1ccc(NC(=O)CSc2nc(NS(=O)(=O)c3ccccc3)cc(=O)[nH]2)cc1,0,0,61,0,0,0
CCCn1nnc(NC(=O)c2cccc(Cl)c2)n1,0,-,-,-,-,0
COc1ccc(-n2nc(C(=O)NCC(=O)NCc3ccco3)c3ccccc3c2=O)cc1Cl,0,0,0,0,0,0
COc1cccc(C2C(C(=O)OC(C)C)=C(C)Nc3ncnn32)c1 (stereo unspecified),0,0,0,0,0,0
O=C(O)c1ccc(-c2ccc(O)c(F)c2)cc1,0,0,0,0,0,0
Cc1ccccc1OCCn1nc(C(=O)O)c2ccccc2c1=O,0,0,0,0,54,0
COc1ccccc1C1C=C(c2ccccc2)Nc2nnnn21 (stereo unspecified),0,-,-,-,-,0
NC(=O)CC(NC(=O)Cc1cccc2ccccc12)c1ccc(NC2CCCCC2)c([N+](=O)[O-])c1 (stereo unspecified),-,-,-,-,-,0
CCOC(=O)N1CCC(NC(=O)c2cccc3c2C(=O)N(c2ccc(OC)cc2)C3)CC1,0,0,98.3,0,96.6,0
C[C@@H](C(=O)Nc1ccc2ccccc2c1)[C@H]1C[C@]1(C)[C@H](NP(=O)(c1ccccc1)c1ccccc1)c1ccccc1,-,-,-,-,-,0
Cc1ccc(NC(=O)C(Cc2ccccc2)NC(=O)c2ccco2)cc1 (stereo unspecified),0,0,0,0,0,0
COc1ccc(NC(=O)CSc2nc3ccccc3c(=O)n2CCNC(C)=O)c(OC)c1,0,0,51,0,0,0
O=[N+]([O-])c1ccc(/C=N/Nc2nc(N3CCCCCC3)nc(N3CCCCCC3)n2)o1,46,-,-,-,-,-
CC1=C(C(=O)OCCOC(C)C)C(c2cccnc2)C2=C(CCCC2=O)N1 (stereo unspecified),0,0,56,0,70,0
SMILES,Rev-RRE block,CYP2C19 act,CYP2C9 inhib,CYP2C9 activ,CYP2C19 inhib,Cav32 inh
COc1cc(NC(=O)CSc2nnc3n2C(C)(C)Cc2ccccc2-3)cc(OC)c1,0,0,0,0,0,0
CC(C)c1nc2ccccc2n1CCC(=O)O,0,0,0,0,0,0
Cc1noc(C)c1CSc1nc2ccccc2c(=O)n1-c1ccccc1,0,0,84,0,0,0
CCOCCOC(=O)C1=C(C)Nc2ccc(C)cc2S1,-,0,71,0,91,0
COc1ccc(C2=CC(c3sccc3C)n3nnnc3N2)cc1 (stereo unspecified),0,0,91,0,82,0
CN1C(C(=O)NCc2cccc(Br)c2)CC2Cn3c(nc4cc5ccccc5cc43)C21 (stereo unspecified),-,-,-,-,-,0
CCOC(=O)c1cc(C#N)c(SCC(=O)c2cc(C#N)c(SC)nc2C)[nH]c1=O,-,0,74,0,0,0
Cc1cc(NC(=O)c2cc(-c3ccncc3)nc3c(C)cccc23)no1,0,0,97,0,90,0
CCOC(=O)c1cnc(SCC(=O)N2CCc3ccccc32)nc1N,0,0,0,0,0,0
COCc1cc(C)nc2sc(C(=O)OC(C)C)c(N)c12,0,0,72,0,85,0
Cc1ccc2nc(N3CCN(C)CC3)c(C#N)cc2c1,0,0,0,0,0,0
O=C1CCCN1CN(C(=O)c1ccccc1)c1ccc(F)cc1,0,0,0,0,0,0
COc1ccc(CCNC(=O)Cc2cc(OCc3ccccc3)c(OC)cc2[N+](=O)[O-])cc1OC,0,0,54.9,0,0,0
O=C(CN1C(=O)c2cccc3cccc1c23)N1CCN(c2ccc(F)cc2)CC1,0,0,0,2.2,0,0
CN(CC(=O)NCc1ccco1)S(=O)(=O)c1ccc2c(c1)n(C)c(=O)c(=O)n2C,-,0,0,0,0,0
COc1ccc(C(=O)NNC(=S)NC(=O)c2cc(-c3ccccc3)nc3ccccc23)cc1,0,0,0,0,0,-
CCCCNC(=O)CN(CCc1ccccc1)S(C)(=O)=O,0,0,0,0,72,-5.3
CCS(=O)(=O)N1CCCC(C(=O)NCCc2ccccc2)C1 (stereo unspecified),0,0,0,0,0,0
Cc1nc2c(-c3ccccc3)c(C)nn2c(C)c1CCC(=O)O,0,0,0,0,0,0
Cc1ccc2nc3c(cc2c1)CN(Cc1ccco1)C(=NCC1CCCO1)S3 (stereo unspecified),0,0,79.0,0,52.0,0
Cc1ccc(OCCCC(=O)N2CCOCC2)cc1,0,0,0,0,75,0
COCc1nc2sc(C)c(C)c2c(=O)[nH]1,0,-,-,-,-,0
Cc1ccc(F)cc1NC(=O)c1c(-c2ccccc2)noc1C,0,0,0,0,52.6,0
C=CCn1c(SCc2c(C)noc2C)nc2ccccc2c1=O,0,0,97,0,95,0
Cc1oc(C(=O)O)cc1COc1ccc2c3c(c(=O)oc2c1)CCC3,0,0,0,0,0,0
CS(=O)(=O)N(CCc1ccccc1)CC(=O)N1CCCCC1,0,0,0,0,0,0

# Source: PubChem BioAssay (several laboratories)
